Assays:
Type in all cases: cell-based
VCaP_NED = experiment: Western blotting of protein expression during NED; settings: 10 μM, 48 hours
Method in brief: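 Neuroendocrine-differentiated cells were treated for 48 h with DMSO, 10 μM GSK343 (an EZH2 inhibitor) or 10 μM test compound. Parental cells treated with DMSO served as the reference. Whole-cell lysates were extracted and analysed by western blotting. Data are from n=3 biological replicates, shown with SEM, and compared by two-tailed Student's t-test.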

LNCaP_NED cells = experiment: Cell proliferation
Method in brief: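 LNCaP cells were cultured in charcoal-stripped serum (androgen- and steroid-depleted) media to induce neuroendocrine differentiation (LNCaP_NED). NED cells were then exposed to the test compound and/or the AR antagonist enzalutamide for 4 days, and cell proliferation was measured. DMSO served as the negative control.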

LNCaP cells = experiment: Cell proliferation

| SMILES | CBX2 protein expression (VCaP_NED) | H3K27me3 levels (global) (VCaP_NED) | AR protein expression (VCaP_NED; compared to DMSO) | ENO2 and N-Myc protein expression (VCaP_NED; compared to DMSO) | cell proliferation with AR antagonist (LNCaP_NED cells) | cell proliferation with AR antagonist (LNCaP cells) |
| --- | --- | --- | --- | --- | --- | --- |
| CCCc1cc(C)[nH]c(=O)c1CNC(=O)c1cc(-c2ccnc(N3CCN(C)CC3)c2)cc2c1cnn2C(C)C [GSK343] | decrease in CBX2 expression | reduces H3K27me3 levels | increase AR | decrease ENO2 and N-Myc expression | – | – |
| CNC(=O)c1ccc(N2C(=S)N(c3ccc(C#N)c(C(F)(F)F)c3)C(=O)C2(C)C)cc1F [enzalutamide] | – | – | – | – | no further decrease in proliferation | highly decreased proliferation |
